Results from ChEMBL document CHEMBL1150393, “Evaluation of radiolabeled (hetero)aromatic analogues of N-(2-diethylaminoethyl)-4-iodobenzamide for imaging and targeted radionuclide therapy of melanoma” (J Med Chem, 2008).
One block for each compound: values may come before it.

Experiments:
[1] = Binding affinity to melanin in water; set-up: concentration or dose not given beside the values; conditions: tested as the 125I-labelled form
[2] = Binding affinity to melanin in phosphate buffer solution; set-up: concentration or dose not given beside the values; conditions: tested as the 125I-labelled form
[3] = Biodistribution in tumor of C57BL/6 mouse bearing mouse B16-F0 cells at 0.74 to 0.92 MBq, iv after 72 hrs; type: ADME, organism-based, Neoplasm; conditions: in vivo
Summary of the method: (§1)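 [¹²⁵I]-labelled compound given iv by tail vein (0.1 µmol per mouse) to male C57BL6 mice bearing s.c. B16-F0 flank tumours (5 × 10⁵ cells in PBS). Two mice per time point were killed by CO₂, frozen in liquid nitrogen and cut into 40 µm cryosections, eight slices per mouse. Slice radioactivity was read on a multiwire proportional counter, converted to kBq/g and reported as %ID/g.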

[4] = Biodistribution in tumor of C57BL/6 mouse bearing mouse B16-F0 cells at 0.74 to 0.92 MBq, iv after 3 hrs; type: ADME, organism-based, Neoplasm; conditions: in vivo; summary of the method: as §1
[5] = Drug excretion in mouse B16-F0 cells bearing C57BL/6 mouse urine at 0.74 to 0.92 MBq, iv after 72 hrs; type: ADME, organism-based; conditions: in vivo
Summary of the method: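 Urine was collected from two B16-F0 tumour-bearing C57BL6 mice for up to 72 h after iv tail-vein injection of the [¹²⁵I]-labelled compound (0.1 µmol). Samples were counted to give cumulative urinary excretion as %ID.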

[6] = Biodistribution in tumor of C57BL/6 mouse bearing mouse B16-F0 cells at 0.74 to 0.92 MBq, iv after 24 hrs; type: ADME, organism-based, Neoplasm; conditions: in vivo; summary of the method: as §1
[7] = Biodistribution in tumor of C57BL/6 mouse bearing mouse B16-F0 cells at 0.74 to 0.92 MBq, iv after 6 hrs; type: ADME, organism-based, Neoplasm; conditions: in vivo; summary of the method: as §1
[8] = Biodistribution in uvea of C57BL/6 mouse bearing mouse B16-F0 cells at 0.74 to 0.92 MBq, iv after 72 hrs; type: ADME, organism-based, Uveal tract; conditions: in vivo; summary of the method: as §1
Liver [9] = assay: Biodistribution in liver of C57BL/6 mouse bearing mouse B16-F0 cells at 0.74 to 0.92 MBq, iv after 1 hr; type: ADME, organism-based; conditions: in vivo
Summary of the method: (§2)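 Male C57BL6 mice with s.c. left-flank B16-F0 melanoma (5 × 10⁵ cells in PBS). Two mice per time point frozen in liquid nitrogen after CO₂ sacrifice. Eight 40 µm whole-body cryosections per mouse read by multiwire proportional counter. cpm/mm² converted to kBq/g and expressed as %ID/g.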

Muscle tissue [10] = assay: Biodistribution in muscle of C57BL/6 mouse bearing mouse B16-F0 cells at 0.74 to 0.92 MBq, iv after 3 hrs; type: ADME, organism-based; conditions: in vivo; summary of the method: as §2
[11] = Biodistribution in tumor of C57BL/6 mouse bearing mouse B16-F0 cells at 0.74 to 0.92 MBq, iv after 1 hr; type: ADME, organism-based, Neoplasm; conditions: in vivo; summary of the method: as §1
[12] = Biodistribution in Stomach content of C57BL/6 mouse bearing mouse B16-F0 cells at 0.74 to 0.92 MBq, iv after 6 hrs; type: ADME, organism-based; conditions: in vivo; summary of the method: as §2
[13] = Biodistribution in intestinal content of C57BL/6 mouse bearing mouse B16-F0 cells at 0.74 to 0.92 MBq, iv after 1 hr; type: ADME, organism-based; conditions: in vivo; summary of the method: as §2
[14] = Biodistribution in uvea of C57BL/6 mouse bearing mouse B16-F0 cells at 0.74 to 0.92 MBq, iv after 3 hrs; type: ADME, organism-based, Uveal tract; conditions: in vivo; summary of the method: as §1
[15] = Biodistribution in intestinal content of C57BL/6 mouse bearing mouse B16-F0 cells at 0.74 to 0.92 MBq, iv after 24 hrs; type: ADME, organism-based; conditions: in vivo; summary of the method: as §2
[16] = Ratio of drug level in tumor to lung of C57BL/6 mouse bearing mouse B16-F0 cells at 0.74 to 0.92 MBq, iv after 1 hr; type: ADME, organism-based; conditions: in vivo
Summary of the method: (§3)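 Tumour and organ radioactive concentrations came from whole-body cryosection counting (40 µm slices, eight per mouse, two mice per time) after tail-vein injection of the [¹²⁵I]-labelled compound (0.1 µmol) into male C57BL6 mice bearing s.c. B16-F0 melanoma. Each value is the ratio of the tumour concentration to the organ concentration.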

[17] = Biodistribution in Stomach content of C57BL/6 mouse bearing mouse B16-F0 cells at 0.74 to 0.92 MBq, iv after 1 hr; type: ADME, organism-based; conditions: in vivo; summary of the method: as §2
[18] = Biodistribution in intestinal content of C57BL/6 mouse bearing mouse B16-F0 cells at 0.74 to 0.92 MBq, iv after 6 hrs; type: ADME, organism-based; conditions: in vivo; summary of the method: as §2
[19] = Biodistribution in uvea of C57BL/6 mouse bearing mouse B16-F0 cells at 0.74 to 0.92 MBq, iv after 6 hrs; type: ADME, organism-based, Uveal tract; conditions: in vivo; summary of the method: as §1
[20] = Partition coefficient, log P in phosphate buffer solution at pH 7.4; type: physicochemical
Summary of the method: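 Shake-flask partition: 50 µM [¹²⁵I]-labelled compound in phosphate buffer pH 7.4 was mixed with 2 mL n-octanol. Each phase was γ-counted, P was taken as the octanol/buffer activity ratio, and log P was reported.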

[21] = Biodistribution in uvea of C57BL/6 mouse bearing mouse B16-F0 cells at 0.74 to 0.92 MBq, iv after 24 hrs; type: ADME, organism-based, Uveal tract; conditions: in vivo; summary of the method: as §1
Pancreas = assay: Biodistribution in pancreas of C57BL/6 mouse bearing mouse B16-F0 cells at 0.74 to 0.92 MBq, iv after 1 hr; type: ADME, organism-based; conditions: in vivo; summary of the method: as §2
[22] = Biodistribution in Stomach content of C57BL/6 mouse bearing mouse B16-F0 cells at 0.74 to 0.92 MBq, iv after 3 hrs; type: ADME, organism-based; conditions: in vivo; summary of the method: as §2
Lung = assay: Biodistribution in lung of C57BL/6 mouse bearing mouse B16-F0 cells at 0.74 to 0.92 MBq, iv after 1 hr; type: ADME, organism-based; conditions: in vivo; summary of the method: as §2
Blood = assay: Biodistribution in blood of C57BL/6 mouse bearing mouse B16-F0 cells at 0.74 to 0.92 MBq, iv after 1 hr; type: ADME, organism-based; conditions: in vivo; summary of the method: as §2
Liver [23] = assay: Biodistribution in liver of C57BL/6 mouse bearing mouse B16-F0 cells at 0.74 to 0.92 MBq, iv after 3 hrs; type: ADME, organism-based; conditions: in vivo; summary of the method: as §2
[24] = Ratio of drug level in tumor to liver of C57BL/6 mouse bearing mouse B16-F0 cells at 0.74 to 0.92 MBq, iv after 1 hr; type: ADME, organism-based; conditions: in vivo; summary of the method: as §3
[25] = Ratio of drug level in tumor to liver of C57BL/6 mouse bearing mouse B16-F0 cells at 0.74 to 0.92 MBq, iv after 3 hrs; type: ADME, organism-based; conditions: in vivo; summary of the method: as §3
Muscle tissue [26] = assay: Biodistribution in muscle of C57BL/6 mouse bearing mouse B16-F0 cells at 0.74 to 0.92 MBq, iv after 1 hr; type: ADME, organism-based; conditions: in vivo; summary of the method: as §2
Spleen = assay: Biodistribution in spleen of C57BL/6 mouse bearing mouse B16-F0 cells at 0.74 to 0.92 MBq, iv after 1 hr; type: ADME, organism-based; conditions: in vivo; summary of the method: as §1
[27] = Biodistribution in intestinal content of C57BL/6 mouse bearing mouse B16-F0 cells at 0.74 to 0.92 MBq, iv after 3 hrs; type: ADME, organism-based; conditions: in vivo; summary of the method: as §2
[28] = Biodistribution in uvea of C57BL/6 mouse bearing mouse B16-F0 cells at 0.74 to 0.92 MBq, iv after 1 hr; type: ADME, organism-based, Uveal tract; conditions: in vivo; summary of the method: as §1
Kidney = assay: Biodistribution in kidney of C57BL/6 mouse bearing mouse B16-F0 cells at 0.74 to 0.92 MBq, iv after 1 hr; type: ADME, organism-based; conditions: in vivo; summary of the method: as §2

Structure (SMILES): CCN(CC)CCNC(=O)c1cc2cc(I)ccc2o1
Activity [1]: 87% | Activity [2]: 45.2%

Structure (SMILES): CCN(CC)CCNC(=O)c1cn2cc([125I])ccc2n1.Cl.Cl
Drug uptake [3]: 2.7 % ID/g | Drug uptake [8]: 9.55 % ID/g | Drug uptake (Liver [9]): 3.97 % ID/g | Drug uptake (Muscle tissue [10]): 0.09 % ID/g | Drug uptake [11]: 5.7 % ID/g | Drug uptake [12]: 16.57 % ID/g | Drug uptake [13]: 9.48 % ID/g | Drug uptake [14]: 19.18 % ID/g | Drug uptake [15]: 2.68 % ID/g | Ratio [16]: 2.34 | Drug uptake [4]: 7.1 % ID/g | Drug uptake [17]: 4.55 % ID/g | Drug uptake [18]: 56.39 % ID/g | Activity [5]: 36.8% | Drug uptake [6]: 8 % ID/g | Drug uptake [19]: 26.81 % ID/g | logD [20]: 0.71 | Drug uptake [7]: 8.1 % ID/g | Drug uptake [21]: 11.54 % ID/g | Drug uptake (Pancreas): 7.52 % ID/g | Drug uptake [22]: 5.19 % ID/g | Drug uptake (Lung): 2.42 % ID/g | Drug uptake (Blood): 0.68 % ID/g | Drug uptake (Liver [23]): 0.99 % ID/g | Ratio [24]: 1.43 | Ratio [25]: 7.21 | Drug uptake (Muscle tissue [26]): 0.51 % ID/g | Drug uptake (Spleen): 13.07 % ID/g | Drug uptake [27]: 78.03 % ID/g | Drug uptake [28]: 17.43 % ID/g | Drug uptake (Kidney): 2.99 % ID/g

Structure (SMILES): CCN(CC)CCNC(=O)c1cc2c(I)cccc2s1
Activity [1]: 87.6% | Activity [2]: 56.1%

Structure (SMILES): CCN(CC)CCNC(=O)c1ccc2cc(I)ccc2n1
Activity [1]: 87.4% | Activity [2]: 43.2%

Now from value to compound:

Drug uptake [3]: 0.8 % ID/g | Drug uptake [4]: 9.1 % ID/g | Activity [5]: 83.1% | Drug uptake [6]: 3.7 % ID/g | Drug uptake [7]: 7.7 % ID/g
Structure (SMILES): CCN(CC)CCNC(=O)c1ccc(I)cc1

Activity [1]: 75.3% | Activity [2]: 11.6%
Structure (SMILES): CCN(CC)CCNC(=O)c1cn2cc(I)ccc2n1

Activity [1]: 28.1% | Activity [2]: 3.5%
Structure (SMILES): CCN(CC)CCNC(=O)c1ccc(I)nc1

Activity [1]: 67.4% | Activity [2]: 47.3%
Structure (SMILES): CCN(CC)CCNC(=O)c1cnc2cc(I)ccc2n1
